Screening data as filed in PubChem BioAssay.
STAT1 inh: STAT1 signaling inhibition; inhibition, % at 5.5 µM; 200,000 tested, 0.35% active; NIH 3T3 STAT1-luciferase reporter, IFN-gamma, luminescence; AID 920;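 active means inhibition above a set limit, the mean inhibition across all tested compounds plus 3 SD, cut at about 34% in these data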;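 further: 0% = IFN-gamma with DMSO and 100% = IFN-gamma with 300 µM nifuroxazide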
NF-kB expr up: NF-kB expression increase, human neuronal cells. NF-kB reporter expression; stronger effect = higher value. fold change at 12.5 µM. 190,000 tested, 1.6% active; in the data active means fold change above about 3.3
STAT3 blocker: reduces IL-6 driven STAT3 reporter signal; U3A cells, IL-6 STAT3-luciferase reporter, luminescence; host cell line lacks STAT1; inhibition, % at 5.5 µM; 190,000 tested, 0.89% active; AID 862;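 active means inhibition above the mean inhibition across all screened compounds plus 3 SD, cut at about 44% in these data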;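 further: 0% = DMSO only wells and 100% = 100 µM nifuroxazide control wells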
STAT3 act: activators of IL-6 induced STAT3 signaling; U3A cells, IL-6 STAT3-luciferase reporter, luminescence; 100% = signal with IL-6 EC80 alone; activation (% of control), % at 5.6 µM; 190,000 tested, 0.91% active; AID 871;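 active means activation above the screen-wide mean of compound activation plus 3 SD, cut at about 130% in these data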;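 further: 0% = background luminescence of wells with medium and substrate only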
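Material: STAT1-lacking human U3A cells, STAT3 luciferase reporter | Benchmarks: IL-6-only wells as 100% reference | Probe or stimulus: IL-6 (33 ng/mL) | Timing: Compound 1 h, then IL-6 6 h at 37 °C | Detection: Luminescence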
APP 5'UTR act: APP 5'UTR luciferase reporter activation; SH-SY5Y APP 5'UTR luciferase reporter, luminescence; zero percent = DMSO vehicle wells; activation, % at 2 µM; 190,000 tested, 1% active; AID 1276;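 active means activation above a set limit, based on mean plus 3 SD of controls, cut at about 140% in these data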
STAT1 activator: STAT1 signaling activation | NIH 3T3 STAT1-luciferase reporter, IFN-gamma, luminescence; 100% = IFN-gamma alone, no compound | activation (% of control), % at 5.5 µM | 200,000 tested, 2.6% active | AID 932;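 active means activation above the screen-wide mean activation plus 3 SD, cut at about 130% in these data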;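 further: raw ratio to IFN-gamma control signal so 100% means no change and 0% no light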
STAT1 act conf: confirmation of STAT1 signaling activators | shares compounds with STAT1 activator | NIH 3T3 STAT1-luciferase reporter, IFN-gamma potentiation, luminescence; 100% = IFN-gamma EC80 alone, no compound | activation (% of control), % at 5.7 µM | 1,200 tested, 97% active | AID 1262;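 active means activation above a set limit carried over from the earlier primary STAT1 screen, cut at about 140% in these data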;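 further: simple ratio to median IFN-gamma plus DMSO wells so 0% means no light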
NFkB act: counter-screen for STAT1 activators: NF-kappaB activation | shares compounds with STAT1 activator | HEK293T NF-kB luciferase reporter, TNF-alpha stimulated, luminescence; 100% = TNF-alpha with vehicle only | activation (% of control), % at 5.7 µM | 1,200 tested, 43% active;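 active means activation above the mean of solvent-only control wells plus 3 SD, set per campaign, cut at about 130% in these data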;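 further: TNF-alpha given at a submaximal dose yielding about 80% of full reporter signal; values are well signal over median control so 100% means no change and 0% no light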
STAT3 act STAT1c: counter-screen for STAT1 activators: human STAT3 activation; 1,200 tested, 46% active; activation (% of control), % at 5.7 µM; AID 1316; U3A cells STAT3-luciferase reporter, IL-6, luminescence; cells lack STAT1; 100 = IL-6 alone, no compound effect; shares compounds with STAT1 activator;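 active means activation above the solvent-only control well mean plus 3 SD, set per plate batch, cut at about 110% in these data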;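 further: 0% = no luminescence and 100% = median IL-6 plus DMSO wells; higher means more STAT3 reporter activation so hits are non-selective activators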
An asterisk follows results filed as active; . = not tested or not shown. Only some compounds are listed: those with a hit (about 4.9% of all), similar ones and a draw of the others.

SMILES | STAT1 inh | NF-kB expr up | STAT3 blocker | STAT3 act | APP 5'UTR act | STAT1 activator | STAT1 act conf | NFkB act | STAT3 act STAT1c
CCN(CC)C(=O)Cn1cc(C(=O)C2CC2)c2ccccc21 | 4.0 | 0.92 | 0.6 | 101.5 | -20.7 | 94.6 | . | . | .
C=CCO/N=C(/CCC)C1=C(N)CC(C)(C)CC1=O | 5.2 | 1.32 | 5.0 | 100.2 | 6.5 | 93.9 | . | . | .
CCCC(C)NC(=O)COc1ccc(S(=O)(=O)N2CCCC2)cc1 (configuration not stated) | 15.6 | 1.07 | 3.3 | 99.1 | -6.6 | 85.8 | . | . | .
CN(CC(=O)Nc1ccc(S(=O)(=O)N2CCCC2)cc1)Cc1c(F)cccc1Cl | 12.1 | 0.97 | 25.6 | 81.3 | 2.7 | 86.8 | . | . | .
CCc1ccc(C2=NN(C(C)=O)C(c3ccco3)C2)cc1 (configuration not stated) | -69.3 | 4.74* | -3.7 | 107.2 | 144.2* | 159.9* | 177.9* | 132.8 | 123.4*
Cc1ccc(C(=O)N2CCN(c3ncnc4c(-c5ccccc5)nsc34)CC2)cc1 | -1.9 | 0.98 | -5.2 | 106.5 | 0.2 | 100.0 | . | . | .
Cc1ccc(SCCC(=O)NC2CC2)cc1 | -1.5 | 1.45 | 10.6 | 95.7 | -17.6 | 101.3 | . | . | .
CCOC(=O)C(=O)N=Nc1c(O)n(C)c2ccccc12 | -11.3 | 1.27 | 11.8 | 94.3 | 2.9 | 109.1 | . | . | .
COc1ccc(-c2cc3ncc(-c4ccccc4)c(N)n3n2)cc1 | -60.8 | 2.66 | 17.3 | 92.3 | 225.2* | 156.4* | 197.5* | 126.2 | 100.8
c1ccc(-c2noc(CN3CCN(c4ccccc4)CC3)n2)cc1 | 2.3 | 1.11 | 3.4 | 104.8 | . | 97.9 | . | . | .
O=[N+]([O-])c1ccc(COc2cccc(CNc3ccc(Br)cc3)c2)cc1 | 5.6 | 1.22 | -3.2 | 99.0 | -14.4 | 94.9 | . | . | .
COc1ccc(NC(=S)Nc2ccc3nccnc3c2)cc1 | -58.8 | 0.98 | 6.2 | 99.2 | 23.9 | 153.3* | 141.1* | 109.3 | 98.5
O=C(O)CCNC(=O)c1ccc(NC(=O)Cc2ccc(Cl)cc2)cc1 | -0.6 | 1.48 | 6.7 | 98.5 | 8.8 | 102.2 | . | . | .
Cc1ccc2nc(-c3ccc(NS(=O)(=O)c4ccc(F)c(F)c4)cc3)sc2c1 | -82.0 | 6.46* | 40.6 | 67.6 | 180.3* | 172.5* | 217.0* | 137.1* | 83.8
Cc1cc(NC(=O)Cn2cc([N+](=O)[O-])cn2)no1 | -3.9 | 1.09 | 1.5 | 105.0 | -13.0 | 101.7 | . | . | .
Cc1nc(NC(=O)c2cccs2)ccc1Br | -69.0 | 6.28* | 2.1 | 102.2 | 133.0 | 161.1* | 201.5* | 131.4 | 123.5*
CCOc1ccc(OCc2ccc(C(=O)N/N=C(\C)c3ccccn3)cc2)cc1 | -74.8 | 2.12 | -15.8 | 115.1 | -78.5 | 168.8* | 145.6* | 188.2* | 91.3
O=C(NNC(=S)Nc1ccc(Cl)cc1Cl)c1ccc(N2CCOCC2)c([N+](=O)[O-])c1 | -7.2 | 0.93 | -8.9 | 105.1 | -1.6 | 106.4 | . | . | .
COCCNC(=S)Nc1ccc2[nH]c(=O)[nH]c2c1 | 0.4 | 1.21 | -3.0 | 106.6 | 4.3 | 96.9 | . | . | .
CCC(OC(C)=O)c1cc2c(cc1[N+](=O)[O-])OCCO2 (configuration not stated) | -2.8 | 1.24 | 2.6 | 101.6 | -9.3 | 101.1 | . | . | .
Cc1scc(C(=O)N/N=C/c2ccc(Cl)s2)c1C | -58.2 | 1.19 | -6.4 | 105.4 | 128.1 | 151.0* | 180.7* | 130.2 | 101.6
Cc1c(-c2ccccc2)[nH]n2c(=O)c3c(nc12)CCCC3 | -62.5 | 2.08 | -22.9 | 121.8 | 51.5 | 154.9* | 173.9* | 130.3 | 116.6*
Cc1ccc(NC(=O)/C(C#N)=C/c2cccs2)c(C)c1 | -66.2 | 3.88* | 3.6 | 100.5 | 90.4 | 160.5* | 171.3* | 143.8* | 107.0
CCn1cnc2sc(-c3ccccc3)cc2c1=O | -64.3 | 5.38* | 1.1 | 107.8 | 181.7* | 158.5* | 205.4* | 129.6 | 109.3
c1ccc(-n2cnc3cc(NCc4cccs4)ccc32)cc1 | -76.3 | 0.72 | 5.2 | 98.6 | 205.3* | 168.7* | 249.5* | 133.3* | 105.9
SMILES | STAT1 inh | NF-kB expr up | STAT3 blocker | STAT3 act | APP 5'UTR act | STAT1 activator | STAT1 act conf | NFkB act | STAT3 act STAT1c
O=C(NC(=S)Nc1ncccn1)c1ccc(Cl)cc1Cl | -80.4 | 2.22 | -10.5 | 110.6 | 36.3 | 174.0* | 218.3* | 130.5 | 109.5
CCOc1ccccc1NC(=O)COC(=O)CC(NC(N)=O)c1ccc(Cl)cc1 (configuration not stated) | -4.4 | 0.92 | 3.8 | 101.3 | 19.0 | 102.8 | . | . | .
Cc1nn(C)c(C(=O)NNC(=O)Nc2cccc(C(F)(F)F)c2)c1Cl | 16.1 | 0.97 | 16.8 | 90.6 | . | 83.5 | . | . | .
N=c1oc2cc(O)ccc2cc1C(=O)Nc1nc2ccccc2s1 | -74.7 | 1.63 | -38.9 | 127.5 | 178.5* | 168.0* | 194.5* | 111.8 | 151.6*
O=C(N/N=C/C(Cl)=C/c1ccccc1)c1ccco1 | -61.4 | 4.27* | 9.3 | 94.1 | 88.7 | 156.4* | 185.5* | 133.7* | 109.2
COc1ccc(-c2nnc(Nc3nc4c(OC)cccc4s3)o2)c(OC)c1 | -10.1 | 1.69 | -10.8 | 114.9 | 39.1 | 108.3 | . | . | .
CC(C)CSc1nnc2c(n1)[nH]c1ccccc12 | -57.1 | 4.83* | 40.2 | 65.1 | 129.7 | 152.8* | 248.9* | 113.2 | 89.2
O/N=C/c1ccccc1OCc1ccccc1Cl | 3.2 | 1.2 | 19.9 | 92.4 | 1.8 | 97.1 | . | . | .
CCOC(=O)CSc1n[nH]c(NC(=O)NC(C)C)n1 | -9.6 | 1.05 | 7.7 | 98.1 | -1.5 | 106.6 | . | . | .
N=C(c1cccc([N+](=O)[O-])c1)N1CCCCC1 | -5.2 | 1.33 | 8.4 | 97.7 | 13.4 | 104.8 | . | . | .
C(=C\c1ccccc1)/C=N/Nc1nc2ccccc2s1 | -65.4 | 2.96 | -31.6 | 129.9 | 179.0* | 158.4* | 238.2* | 141.5* | 129.3*
COc1ccc(CCN(C)C(=O)CCc2nnc(-c3ccccc3)o2)cc1OC | -63.5 | 4.1* | -14.0 | 117.8 | 81.0 | 159.4* | 165.9* | 121.8 | 116.0*
Clc1ccccc1OCc1nc(-c2ccccn2)no1 | -74.4 | 6.48* | 21.2 | 85.0 | 171.2* | 167.9* | 225.2* | 120.2 | 103.3
Cc1cc(C)c(C#N)c(Sc2ccc(N)cc2)n1 | 1.2 | 1.06 | -7.2 | 104.0 | 2.4 | 99.0 | . | . | .
O=C(O)c1cnc2ccccc2n1 | 2.8 | 1.55 | 10.3 | 97.6 | -7.3 | 97.5 | . | . | .
